Laboratory results published in the EternaBench riboswitch data.

Tested on: MS2 coat protein
Assay: apparent Kd, MS2 coat protein; higher = weaker binding; RNA-MaP array; FMN 200 µM where present
How it was run: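 In 100 mM Tris-HCl pH 7.5, 80 mM KCl, 4 mM MgCl2, BSA, DTT, yeast tRNA and Tween-20, SNAP-549-labelled MS2 coat protein was titrated from 0.7 or 1.5 nM, doubling to 3 µM, over designs transcribed by stalled E. coli RNA polymerase on Illumina sequencing-chip clusters. This was done first without ligand, then with ligand held constant. After green signal was normalised to red-channel RNA signal and control-cluster median Fmax, the apparent Kd was taken as the median of filtered per-cluster binding-curve fits.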

[1] = designed as: OFF switch for flavin mononucleotide, no ligand
[2] = ligand present: flavin mononucleotide, designed as: OFF switch for flavin mononucleotide
[3] = designed as: ON switch for flavin mononucleotide, no ligand
[4] = ligand present: flavin mononucleotide, designed as: ON switch for flavin mononucleotide

Sequence: GCCUUAUCUGUCAGGAUAUACAUUUUUUUUUUUUUGUAGAAGGGACAUGAGGAUCACCCAUGUACAUUACAUUG
- apparent Kd [1]: 0.0424 µM
- apparent Kd [2]: 0.0429 µM

Sequence: GCGAAGAACGAGAAGGCCACAACAUGAGGAUCACCCAUGUCGUGGAGUAUUGGAGGAUAUCGUUAGGCGUCUCAUGAGGACAUA
- apparent Kd [1]: 0.00592 µM
- apparent Kd [2]: 0.00566 µM

Sequence: GCGAAUUAGUGAGGAUAUACAUAAUUUAAAACUGUAGAAGGCACAAUCCUCAAGACAUGAGGAUCACCCAUGUGGUAUUACGCU
- apparent Kd [1]: 0.138 µM
- apparent Kd [2]: 0.861 µM

Sequence: GCGAUGAUCGAGAAGGCCACUACAUGAGGAUCACCCAUGUCGUGGUGUAUUGGAGGAUAUCGAUCGGCGUCUCAUGAGGACAUA
- apparent Kd [1]: 0.00465 µM
- apparent Kd [2]: 0.00578 µM

Sequence: GCGAUGUCAGGAUAUGUGUAAAGAAUAAAACAAAUAACAACACAGAAGGGACAUGAGGAUCACCCAUGUUACGC
- apparent Kd [1]: 0.0301 µM
- apparent Kd [2]: 0.0372 µM

Sequence: GCGAUUUAGUAGAAGGUACGAUAUAUAUCAUUGUAAGGAUAUACUUACAUGAGGAUCACCCAUGUUAAGGGUUAUAAUAAUCGC
- apparent Kd [3]: 0.195 µM
- apparent Kd [4]: 0.134 µM

Sequence: GCGCAAACGCCAAAAGGCGAAAUUACAUGAGGAUCACCCAUGUAGGAUAUCGAUUGCUUUGCAGUCGAGAAGGACAUGAUGCGC
- apparent Kd [1]: 0.0192 µM
- apparent Kd [2]: 0.0239 µM

Sequence: GCGGCUCCUGACAUGAGGAUCACCCAUGUUUAAUUAUUAAAUCAGGAUAUCCUCUCGAAACGAGAGGAGAAGGGAUAAGCUGCU
- apparent Kd [3]: 0.0056 µM
- apparent Kd [4]: 0.00644 µM

Sequence: GCGGGAUGAGUCGUUGGUUCACAUGAGGAUCACCCAUGUAGGGAGGAUAUACAUCUGGUCCCGGAGUAGAAGGCCCUACAUCGG
- apparent Kd [1]: 0.163 µM
- apparent Kd [2]: 0.107 µM

Sequence: GCGUAACAUGAGGAUCACCCAUGUACUCGAGAAAUCGAGUGUAGAAGGGUGACCGGUCGUUUGGCACAGGAUAUACACGCUGUG
- apparent Kd [3]: 0.0311 µM
- apparent Kd [4]: 0.0141 µM

Sequence: GCGUAAUAGAUCCUAUUUAUCUACAUGAGGAUCACCCAUGUGCAGGAUAUGCUAUAAUUUAAUAAGCAGAAGGGCAAUUUCCGC
- apparent Kd [1]: 0.0733 µM
- apparent Kd [2]: 0.159 µM

Sequence: GCGUAUAUAUGUUUUAUUUAACAGUCAGAAGGUGAUAAUACGACAUGAGGAUCACCCAUGUAAUUCAAGGAUAUGAUCUUACGC
- apparent Kd [3]: 0.117 µM
- apparent Kd [4]: 0.0201 µM

Sequence: GCGUAUGAGCAGGAUAUCCGACGGGAAUCCAAAGGAGAAGGGCUCACAUGAGGAUCACCCAUGUGGUCCUAAAC
- apparent Kd [1]: 0.0202 µM
- apparent Kd [2]: 0.101 µM

Sequence: GCGUAUUAGGUGUAGCUAGUCAUUCAAGAAGGGUGAAGAACAUGAGGAUCACCCAUGUAGUUUAUACAGGAUAUUGAUAUACGC
- apparent Kd [3]: 0.528 µM
- apparent Kd [4]: 0.235 µM

Sequence: GCGUAUUAGGUGUAGCUAGUCAUUCAAGAAGGGUGAAGAACAUGAGGAUCACCCAUGUUGUUUUUACAGGAUAUUGAUAUACGC
- apparent Kd [3]: 0.068 µM
- apparent Kd [4]: 0.00852 µM

Sequence: GCGUGACAUGAGGAUCACCCAUGUGAGGAUAUCUGGAUAAUUUUUAUUUUAGAUAUCCAGAGAAGGCACAUGCU
- apparent Kd [1]: 0.0638 µM
- apparent Kd [2]: 0.156 µM

Sequence: GCGUGGUUCUAGAAGGUGCUAGCGAUAAGCUAGCAAGGAUAUAGACAUGAGGAUCACCCAUGUCUAAGAGAAAUAGACACACGC
- apparent Kd [1]: 0.00456 µM
- apparent Kd [2]: 0.00509 µM

Sequence: GCGUGGUUCUAGAAGGUGCUAGCGAUAAGCUAGCAAGGAUAUAGACAUGAGGAUCACCCAUGUCUUAGUGAAAUGGACACACGC
- apparent Kd [2]: 0.00509 µM

Sequence: GCGUUGAACGAGAAGGCCACUACAUGAGGAUCACCCAUGUCGUGGAGUAUUGGAGGAUAUCGAUCGGCGUCUCAUGAGGACAUA
- apparent Kd [1]: 0.00534 µM
- apparent Kd [2]: 0.00562 µM

Sequence: GCGUUUUAUGCAGGAUAUUGUAAUUUAUUACUACAAGAAGGGCAAUACAUGAGGAUCACCCAUGUCAGCAUGGUAUUAAAGUUC
- apparent Kd [1]: 0.0376 µM
- apparent Kd [2]: 0.0428 µM

Sequence: GCUCGAUGUGCUGAAAACAUGAGGAUCACCCAUGUAAAUGAUCAGGAUAUUUACGUGCUUUAUGUAGAGAAGGGAUCAUCGAGC
- apparent Kd [3]: 0.26 µM
- apparent Kd [4]: 0.0783 µM

Sequence: GCUCUCGGAGGAUAUGUGCCGAGUGACAUGAGGAUCACCCAUGUAUUUCUCCUGUAAUCUACAGAAGGCCGAGGCG
- apparent Kd [1]: 0.161 µM
- apparent Kd [2]: 0.0239 µM

Sequence: GCUGCAUAGGCAGGAUAUGCAACAAUUAGAAUAAAAUAUAACUAAUUGACAUGAGGAUCACCCAUGUAGAAGGGCCUGUGCAGU
- apparent Kd [1]: 0.0211 µM
- apparent Kd [2]: 0.0196 µM

Sequence: GCUGCAUAGGCAGGAUAUGCAAUAAUUCGAAUAGAAUAUAACGAAUUAACAUGAGGAUCACCCAUGUAGAAGGGCCUGUGCAGU
- apparent Kd [1]: 0.00576 µM
- apparent Kd [2]: 0.00558 µM

Sequence: GCUGGACGAGGAUAUGCAAUCGUGCUUCGGCACGUAAGAUCACAUGAGGAUCACCCAUGUAGAAGGUGUCCAGC
- apparent Kd [1]: 0.0179 µM
- apparent Kd [2]: 0.0302 µM

Sequence: GCUGUCGCAUGAGGAUAUGGUCAGCUUUGCUGACCAGAAGGCAUGUCAAUAGACAUGAGGAUCACCCAUGUAGUAAAGACGGCU
- apparent Kd [3]: 0.313 µM
- apparent Kd [4]: 0.0324 µM

Sequence: GCUUGUAGAGGAUAUACAAGGGCCUUAGCGAAUAACACCGCACAUGAGGAUCACCCAUGUAGAAGGCUACCACC
- apparent Kd [1]: 0.0156 µM
- apparent Kd [2]: 0.0776 µM

Sequence: GCUUGUAGAGGAUAUACAAGGGCCUUAGCGGAAAACUCCGCACAUGAGGAUCACCCAUGUAGAAGGCUACCACC
- apparent Kd [1]: 0.0161 µM
- apparent Kd [2]: 0.0979 µM
